From publication PMC11871391 (Journal of Diabetes Investigation, 2024)

How the values were obtained:
[1] = system: Japanese individuals with type 1 diabetes; assay: Safety evaluation during treatment periods; type: in vivo, human; conditions: Japanese T1D; for rate of nocturnal Level 2 hypoglycemia / rate of overall Level 2 hypoglycemia (plasma glucose <3.0 mmol/L): glucose clamps excluded; for rate of overall Level 2 hypoglycemia (plasma glucose <3.0 mmol/L): from SMPG
Summary of the method: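 Randomized crossover in Japanese adults with T1D: once-weekly test insulin for 8 weeks and once-daily glargine U100 for 14 days, both with bolus aspart. Safety covered AEs, vital signs, ECG, physical exam and laboratory tests, with clinically significant findings recorded as AEs. Hypoglycemia (Level 2, <3.0 mmol/L; Level 3, severe) and hyperglycemia (>16.7 mmol/L) were identified from SMPG. Events were expressed per patient-year of exposure and summarized descriptively.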

[2] = type: in vivo, human; conditions: weekly dosing interval at steady state, Japanese T1D
Summary of the method: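 Japanese adults (20–64 y) with T1D got subcutaneous thigh doses once weekly around 20:00 for 8 weeks. The constant weekly dose was seven times the run-in daily glargine U100 dose, with glargine top-up in weeks 1–2. Blood was sampled from the first dose to 35 days after the last. Total serum drug (albumin-bound plus unbound) was measured by validated specific immunoassay. AUC was by linear trapezoid over 0–168 h; t½ was log(2)/λz by linear regression.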

[3] = system: Japanese individuals with type 1 diabetes; type: in vivo, human; conditions: weekly dosing interval at steady state, Japanese T1D
Summary of the method: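 Steady-state clamps (target 6.7 mmol/L) ran 24–48 h and 150–168 h after the final weekly dose. Before the clamp, glucose had to stay within ±20% from 60 to 30 min prior, within ±10% in the last 30 min, and fluctuate ≤0.3 mmol/L in the final 10 min. GIR was Loess-smoothed (factor 0.25). A per-participant PK/PD model simulated the daily effect across the full week.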

[4] = White individuals; cited from earlier work
insulin receptor = conditions: cited from earlier work
individuals with T1D = conditions: trials with degludec in T1D; cited from earlier work

## insulin glargine U100 [reference compound]
[1]
  rate of hyperglycemia (plasma glucose >16.7 mmol/L): 36.5 episodes per PYE
  severe (Level 3) hypoglycemic episodes: no severe (Level 3) hypoglycemic episodes
  rate of nocturnal Level 2 hypoglycemia: 9.4 episodes per PYE
  rate of overall Level 2 hypoglycemia (plasma glucose <3.0 mmol/L): 30.6 episodes per PYE

## insulin icodec
[2]
  day of maximum exposure: Day 1
[3]
  day of maximum glucose-lowering effect: Day 2
[1]
  rate of hyperglycemia (plasma glucose >16.7 mmol/L): 33.6 episodes per PYE
  severe (Level 3) hypoglycemic episodes: no severe (Level 3) hypoglycemic episodes
  rate of nocturnal Level 2 hypoglycemia: 7.8 episodes per PYE
  rate of overall Level 2 hypoglycemia (plasma glucose <3.0 mmol/L): 37.3 episodes per PYE
[4]
  half-life: approximately 1 week
Insulin receptor
  affinity for the insulin receptor: low affinity

## insulin degludec
Individuals with T1D
  rate of clinically significant or severe hypoglycemia previously reported: 42.5–88.3 episodes per PYE
